Results published in ChEMBL document CHEMBL1921774, “Evaluation of 18F-labeled benzodioxine piperazine-based dopamine D4 receptor ligands: lipophilicity as a determinate of nonspecific binding” (J Med Chem, 2011).
The source made the active and inactive calls. The rule behind the calls is not given here.

Assays:
[1] = biological target: 5-hydroxytryptamine receptor 2A (Sus scrofa, UniProt P50129); assay: Displacement of [3H]ketanserin from 5-HT2 receptor in porcine cortical membranes; format: cell membranes
Method in brief: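 Porcine cerebral cortex homogenate, 110 μg/mL protein per tube, with 0.5 nM [³H]ketanserin. Protein was measured by Lowry. Competition curves were fitted by nonlinear regression.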

D(2) dopamine receptor [2] = biological target: T1, D(2) dopamine receptor (Homo sapiens, UniProt P14416); assay: Displacement of [3H]spiperone from human dopamine D2short receptor expressed in CHO cells; format: cell-based
Method in brief: (§1)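 Membranes from CHO cells stably expressing each receptor, 2–6 μg protein per tube, competed against [³H]spiperone at 0.2 nM final. Competition curves were analyzed by nonlinear regression to give Ki.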

Homo sapiens [3] = species: Homo sapiens; assay: Selectivity ratio of Ki for human dopamine D3 receptor to Ki for human dopamine D4.4 receptor
CHO10001 = assay: Neutral antagonist activity at human dopamine D4.2 receptor expressed in CHO10001 cells assessed as inhibition of [3H]thymidine incorporation relative to quinpirole; format: functional, cell-based
Method in brief: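 Growing D4.2-expressing CHO10001 cells were stimulated with test compound and given 0.02 μCi [³H]thymidine per well; incorporation was measured. Data from four dose-response experiments were normalized and pooled to give means per concentration, and compared with the full agonist quinpirole.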

D(3) dopamine receptor = D(3) dopamine receptor (Homo sapiens, UniProt P35462); assay: Displacement of [3H]spiperone from human dopamine D3 receptor expressed in CHO cells; format: cell-based; method in brief: as §1
Homo sapiens [4] = species: Homo sapiens; assay: Selectivity ratio of Ki for human dopamine D2short receptor to Ki for human dopamine D4.4 receptor
D(2) dopamine receptor [5] = biological target: T1, D(2) dopamine receptor; assay: Displacement of [3H]spiperone from human dopamine D2long receptor expressed in CHO cells; format: cell-based; method in brief: as §1
D(4) dopamine receptor = biological target: T2, D(4) dopamine receptor (Homo sapiens, UniProt P21917); assay: Displacement of [3H]spiperone from human dopamine D4.4 receptor expressed in CHO cells; format: cell-based; method in brief: as §1
T2 sequence (P21917 whole entry): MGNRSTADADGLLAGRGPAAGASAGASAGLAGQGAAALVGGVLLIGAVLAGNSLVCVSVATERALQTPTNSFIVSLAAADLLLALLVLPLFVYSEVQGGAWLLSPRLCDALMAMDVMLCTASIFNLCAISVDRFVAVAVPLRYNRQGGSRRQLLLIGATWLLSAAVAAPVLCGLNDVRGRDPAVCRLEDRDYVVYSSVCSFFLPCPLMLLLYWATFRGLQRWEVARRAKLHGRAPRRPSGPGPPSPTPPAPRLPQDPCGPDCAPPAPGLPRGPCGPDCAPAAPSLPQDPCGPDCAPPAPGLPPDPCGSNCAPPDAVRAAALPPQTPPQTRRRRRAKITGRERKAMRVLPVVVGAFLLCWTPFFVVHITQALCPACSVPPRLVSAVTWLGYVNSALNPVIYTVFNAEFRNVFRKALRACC

[6] = Displacement of [3H]prazosin from adrenergic alpha1 receptor in porcine cortical membranes; format: cell membranes, Sus scrofa
Method in brief: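 Porcine cerebral cortex homogenate, 40 μg/mL protein per tube, with 0.2 nM [³H]prazosin. Protein was measured by Lowry. Competition curves were fitted by nonlinear regression.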

Homo sapiens [7] = species: Homo sapiens; assay: Selectivity ratio of Ki for human dopamine D2long receptor to Ki for human dopamine D4.4 receptor
[8] = Octanol-buffer partition coefficient, log P of the compound at pH 7.4 by shake flask method
D(1A) dopamine receptor = D(1A) dopamine receptor (Sus scrofa, UniProt P50130); assay: Displacement of [3H]SCH23390 from dopamine D1 receptor in porcine striatal membranes
[9] = Lipophilicity, log P of the compound at pH 7.4 by HPLC method; conditions: buffer
[10] = Displacement of [3H]WAY100635 from 5-HT1A receptor in porcine cortical membranes
[11] = biological target: T3, D(4) dopamine receptor (Rattus norvegicus) (UniProt P30729); assay: Binding affinity to dopamine D4 receptor in Wistar rat brain slices assessed as nonspecific binding at 10 nmol/L measured after 30 mins by In vitro autoradiography presence of nonradioactive ligand; conditions: tested as the 18F-labelled form
T3 sequence (whole entry): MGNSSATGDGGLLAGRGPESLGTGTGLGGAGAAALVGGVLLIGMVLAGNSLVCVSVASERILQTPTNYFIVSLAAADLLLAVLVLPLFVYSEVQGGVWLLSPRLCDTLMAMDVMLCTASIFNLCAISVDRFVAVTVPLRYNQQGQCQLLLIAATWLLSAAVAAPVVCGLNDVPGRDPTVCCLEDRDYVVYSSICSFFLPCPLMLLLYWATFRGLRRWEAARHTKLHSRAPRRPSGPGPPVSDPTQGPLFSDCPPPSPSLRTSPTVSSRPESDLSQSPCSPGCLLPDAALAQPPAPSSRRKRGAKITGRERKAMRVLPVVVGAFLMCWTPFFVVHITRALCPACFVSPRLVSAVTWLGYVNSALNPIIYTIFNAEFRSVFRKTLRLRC
Method in brief: (§2)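 Horizontal 20 μm cryostat sections of brains from Wistar rats (4–6 months, 230–250 g) were used. After a 10 min preincubation in 50 mmol/L Tris-HCl pH 7.4 at 22 °C, slices were incubated 30 min with ¹⁸F-radioligand (5 nmol/L, or 10 nmol/L for one tracer). Nonspecific binding was taken with 10 μmol/L spiperone or cold standard; total binding had DMSO alone. Regions were assigned by cresyl violet staining.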

[12] = biological target: T3, D(4) dopamine receptor (Rattus norvegicus); assay: Binding affinity to dopamine D4 receptor in coliculus of Wistar rat at 10 nmol/L after 30 mins using cresyl violet staining by In vitro autoradiography in presence of 10 uM non-radiolabeled compound; conditions: tested as the 18F-labelled form; method in brief: as §2
[13] = biological target: T3, D(4) dopamine receptor (Rattus norvegicus); assay: Binding affinity to dopamine D4 receptor in coliculus of Wistar rat at 5 nmol/L after 30 mins using cresyl violet staining by In vitro autoradiography in presence of 10 uM non-radiolabeled compound; method in brief: as §2
[14] = biological target: T3, D(4) dopamine receptor (Rattus norvegicus); assay: Binding affinity to dopamine D4 receptor in medial nuclei of cerebellum in Wistar rat at 10 nmol/L after 30 mins using cresyl violet staining by In vitro autoradiography in presence of 10 uM non-radiolabeled compound; format: tissue-based; conditions: tested as the 18F-labelled form; method in brief: as §2
[15] = biological target: T3, D(4) dopamine receptor (Rattus norvegicus); assay: Binding affinity to dopamine D4 receptor in Wistar rat striatum at 5 nmol/L after 30 mins using cresyl violet staining by In vitro autoradiography in presence of 10 uM non-radiolabeled compound; conditions: tested as the 18F-labelled form; method in brief: as §2
[16] = biological target: T4, D(4) dopamine receptor (Mus musculus) (UniProt P51436); assay: Binding affinity to dopamine D4 receptor in NMRI mouse hippocampus at 20 nmol/L after 30 mins using cresyl violet staining by In vitro autoradiography in presence of 10 uM non-radiolabeled compound; format: tissue-based; conditions: tested as the 18F-labelled form
T4 sequence (whole entry): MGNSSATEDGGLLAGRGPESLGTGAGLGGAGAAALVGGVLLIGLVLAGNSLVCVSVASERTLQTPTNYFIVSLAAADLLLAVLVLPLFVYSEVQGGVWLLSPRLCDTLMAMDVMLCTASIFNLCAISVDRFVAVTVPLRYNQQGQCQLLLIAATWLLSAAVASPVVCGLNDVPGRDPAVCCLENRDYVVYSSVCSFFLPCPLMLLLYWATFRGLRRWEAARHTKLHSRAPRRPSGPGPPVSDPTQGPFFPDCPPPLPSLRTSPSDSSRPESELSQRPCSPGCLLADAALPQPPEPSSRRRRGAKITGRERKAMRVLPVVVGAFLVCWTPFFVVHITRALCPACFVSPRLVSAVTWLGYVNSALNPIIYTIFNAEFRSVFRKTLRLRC
Method in brief: (§3)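 Sagittal brain slices from female NMRI mice (2–6 months) were preincubated 10 min in 50 mmol/L Tris-HCl pH 7.4 at 22 °C. They were then incubated 30 min with 20 nmol/L [¹⁸F]-ligand plus 10 μmol/L displacer (spiperone or cold standard), or with DMSO alone for total binding. After the ¹⁸F had decayed, regions were identified by cresyl violet staining.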

[17] = biological target: T4, D(4) dopamine receptor (Mus musculus); assay: Binding affinity to dopamine D4 receptor in NMRI mouse hippocampus cornu ammonis 3 at 20 nmol/L after 30 mins using cresyl violet staining by In vitro autoradiography in presence of 10 uM non-radiolabeled compound; format: tissue-based; conditions: tested as the 18F-labelled form; method in brief: as §3
[18] = biological target: T3, D(4) dopamine receptor (Rattus norvegicus); assay: Binding affinity to dopamine D4 receptor in Wistar rat thalamus at 5 nmol/L measured after 30 mins; conditions: tested as the 18F-labelled form; method in brief: as §2
[19] = biological target: T3, D(4) dopamine receptor (Rattus norvegicus); assay: Binding affinity to dopamine D4 receptor in medial nuclei of cerebellum in Wistar rat at 5 nmol/L after 30 mins using cresyl violet staining by In vitro autoradiography in presence of 10 uM non-radiolabeled compound; format: tissue-based; conditions: tested as the 18F-labelled form; method in brief: as §2
[20] = biological target: T4, D(4) dopamine receptor (Mus musculus); assay: Binding affinity to dopamine D4 receptor in NMRI mouse cortex at 20 nmol/L after 30 mins using cresyl violet staining by In vitro autoradiography in presence of 10 uM non-radiolabeled compound; conditions: tested as the 18F-labelled form; method in brief: as §3
[21] = biological target: T3, D(4) dopamine receptor (Rattus norvegicus); assay: Binding affinity to dopamine D4 receptor in Wistar rat frontal cortex at 5 nmol/L after 30 mins using cresyl violet staining by In vitro autoradiography in presence of 10 uM non-radiolabeled compound; format: tissue-based; conditions: tested as the 18F-labelled form; method in brief: as §2
[22] = biological target: T3, D(4) dopamine receptor (Rattus norvegicus); assay: Binding affinity to dopamine D4 receptor in Wistar rat cortex at 5 nmol/L measured after 30 mins; conditions: tested as the 18F-labelled form; method in brief: as §2
[23] = biological target: T4, D(4) dopamine receptor (Mus musculus); assay: Binding affinity to dopamine D4 receptor in NMRI mouse coliculus at 20 nmol/L after 30 mins using cresyl violet staining by In vitro autoradiography in presence of 10 uM non-radiolabeled compound; conditions: tested as the 18F-labelled form; method in brief: as §3
[24] = biological target: T4, D(4) dopamine receptor (Mus musculus); assay: Binding affinity to dopamine D4 receptor in NMRI mouse hippocampus dentate gyrus at 20 nmol/L after 30 mins using cresyl violet staining by In vitro autoradiography in presence of 10 uM non-radiolabeled compound; format: tissue-based; conditions: tested as the 18F-labelled form; method in brief: as §3
[25] = biological target: T3, D(4) dopamine receptor (Rattus norvegicus); assay: Binding affinity to dopamine D4 receptor in Wistar rat hippocampus at 5 nmol/L after 30 mins using cresyl violet staining by In vitro autoradiography in presence of 10 uM non-radiolabeled compound; format: tissue-based; conditions: tested as the 18F-labelled form; method in brief: as §2

5-hydroxytryptamine receptor 2A, sequence (P50129 whole entry): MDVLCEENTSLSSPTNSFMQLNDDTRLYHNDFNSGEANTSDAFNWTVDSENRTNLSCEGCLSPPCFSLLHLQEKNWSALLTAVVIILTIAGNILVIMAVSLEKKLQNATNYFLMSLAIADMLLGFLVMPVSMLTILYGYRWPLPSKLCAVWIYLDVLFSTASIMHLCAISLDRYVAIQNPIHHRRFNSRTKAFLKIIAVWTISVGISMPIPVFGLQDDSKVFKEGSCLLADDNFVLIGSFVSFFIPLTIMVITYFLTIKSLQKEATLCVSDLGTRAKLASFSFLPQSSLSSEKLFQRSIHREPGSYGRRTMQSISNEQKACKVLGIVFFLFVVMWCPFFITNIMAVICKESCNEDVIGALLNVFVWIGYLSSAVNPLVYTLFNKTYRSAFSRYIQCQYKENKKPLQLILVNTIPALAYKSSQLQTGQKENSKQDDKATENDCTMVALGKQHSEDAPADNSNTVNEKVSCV
T1 sequence (P14416 whole entry): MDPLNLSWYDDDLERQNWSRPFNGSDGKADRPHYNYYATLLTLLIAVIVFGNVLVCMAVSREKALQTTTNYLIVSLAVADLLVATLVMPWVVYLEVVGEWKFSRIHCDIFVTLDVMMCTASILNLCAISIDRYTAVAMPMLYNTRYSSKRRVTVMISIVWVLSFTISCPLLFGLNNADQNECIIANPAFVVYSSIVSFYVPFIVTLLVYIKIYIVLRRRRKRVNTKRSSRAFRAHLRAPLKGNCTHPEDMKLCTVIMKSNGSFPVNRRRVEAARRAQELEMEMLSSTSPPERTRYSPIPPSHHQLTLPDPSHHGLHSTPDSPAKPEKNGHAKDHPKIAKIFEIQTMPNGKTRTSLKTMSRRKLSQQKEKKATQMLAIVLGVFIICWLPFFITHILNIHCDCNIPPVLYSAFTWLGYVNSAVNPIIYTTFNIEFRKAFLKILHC
D(3) dopamine receptor, sequence (P35462 whole entry): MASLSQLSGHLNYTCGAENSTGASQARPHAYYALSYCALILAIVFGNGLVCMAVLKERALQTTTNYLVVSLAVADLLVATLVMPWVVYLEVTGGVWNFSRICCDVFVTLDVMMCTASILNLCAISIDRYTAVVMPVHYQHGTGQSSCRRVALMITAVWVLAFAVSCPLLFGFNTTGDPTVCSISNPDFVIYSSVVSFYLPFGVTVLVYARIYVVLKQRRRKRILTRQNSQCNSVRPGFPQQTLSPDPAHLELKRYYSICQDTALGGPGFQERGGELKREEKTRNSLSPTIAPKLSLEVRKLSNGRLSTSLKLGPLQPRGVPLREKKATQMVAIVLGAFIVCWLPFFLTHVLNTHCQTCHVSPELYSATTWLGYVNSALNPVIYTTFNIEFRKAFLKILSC
D(1A) dopamine receptor, sequence (P50130 whole entry): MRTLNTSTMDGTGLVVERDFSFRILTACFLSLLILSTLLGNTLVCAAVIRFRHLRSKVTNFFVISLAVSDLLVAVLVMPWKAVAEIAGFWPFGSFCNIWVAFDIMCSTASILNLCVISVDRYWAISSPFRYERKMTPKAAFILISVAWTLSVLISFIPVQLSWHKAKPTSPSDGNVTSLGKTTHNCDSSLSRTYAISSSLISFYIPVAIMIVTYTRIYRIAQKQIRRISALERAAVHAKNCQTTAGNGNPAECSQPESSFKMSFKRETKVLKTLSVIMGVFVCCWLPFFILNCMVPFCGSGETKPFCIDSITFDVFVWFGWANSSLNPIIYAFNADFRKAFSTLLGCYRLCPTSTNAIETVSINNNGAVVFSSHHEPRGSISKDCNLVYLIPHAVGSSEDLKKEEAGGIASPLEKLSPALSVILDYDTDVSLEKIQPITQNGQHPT

Row | SMILES | Ki [1] | Ki (D(2) dopamine receptor [2]) | Ratio Ki (Homo sapiens [3]) | Activity (CHO10001) | Ki (D(3) dopamine receptor) | Ratio Ki (Homo sapiens [4]) | Ki (D(2) dopamine receptor [5]) | Ki (D(4) dopamine receptor) | Ki [6] | Ratio Ki (Homo sapiens [7]) | logD [8] | Ki (D(1A) dopamine receptor) | logP [9] | Ki [10] | Activity [12] | other results
1 | COc1cc(CN2CCN(c3ccc4c(c3)OCCO4)CC2)ccc1F | 4.2 µM | 16 µM | 1400 | Active | 5.9 µM | 3800 | 17 µM | 0.0042 µM | 3.3 µM | 4000 | 2.33 | 23 µM | 2.44 | 5.6 µM | – | –
2 | Oc1cc(CN2CCN(c3ccc4c(c3)OCCO4)CC2)ccc1F | 2.3 µM | 6.1 µM | 590 | Active | 4.2 µM | 830 | 9 µM | 0.0073 µM | 3 µM | 1300 | 1.78 | 15 µM | 1.7 | 6.2 µM | Active | Activity [11]: 33%; Activity ([13]; 10 nmol/L, in the assay text read “10 nmol/L” for “5 nmol/L”, tested as the 18F-labelled form): Active; Activity [14]: Active
3 | Fc1ccc(CN2CCN(c3ccc4c(c3)OCCO4)CC2)cn1 | 5.8 µM | 45 µM | – | Active | 17 µM | – | 29 µM | 0.015 µM | 11 µM | – | – | 35 µM | – | 21 µM | Active | Activity [15]: Active; Activity [16]: Active; Activity [17]: Active; Activity [18]: Active; Activity [19]: Active; Activity [20]: Active; Activity [21]: inactive; Activity [22]: Active; Activity [23]: Active; Activity ([13]; 10 nmol/L, tested as the 18F-labelled form, in the assay text read “10 nmol/L” for “5 nmol/L”): Active; Activity [24]: Active; Activity [25]: inactive
4 | Fc1ccc(CN2CCN(c3ccc4c(c3)OCCO4)CC2)cc1 | 7 µM | 5.7 µM | 3600 | Active | 3.9 µM | 5000 | 7.6 µM | 0.0011 µM | 4 µM | 6700 | – | 19 µM | 2.71 | 5.2 µM | – | –
